Source: ChEMBL document CHEMBL1145903, “Defining the molecular requirements for the selective delivery of polyamine conjugates into cells containing active polyamine transporters” (J Med Chem, 2003)

Columns and labels:
L1210 [1] = assay: Cytotoxicity in DFMO treated L1210 cell lines; type: functional, cell-based; settings: Mus musculus
How it was run: (§1)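 L1210 murine leukemia cells, early to mid log phase, in RPMI with 10% FCS, glutamine, antibiotics and 2 mM aminoguanidine at 37 °C, 5% CO2. Cells were seeded at 5 × 10^4 cells/mL with drug added at seeding. For line 3, DFMO at 5 mM was present in the medium from drug addition. After 48 h of exposure, growth was read as MTT formazan absorbance at 540 nm.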

CHO-MG (Chinese hamster) = assay: Cytotoxicity in CHO-MG cell lines; settings: Cricetulus griseus
CHO (Chinese hamster) = assay: Cytotoxicity in CHO cell lines; settings: Cricetulus griseus
L1210 [2] = assay: Cytotoxicity in L1210 cell lines; type: functional, cell-based; settings: Mus musculus; how it was run: as §1
[3] = Ratio of IC50 value determined in CHO-MG cell lines to the IC50 value determined in CHO cell lines was evaluated
[4] = Ratio of IC50 value determined in L1210 cell lines to the IC50 value determined in DFMO treated L1210 cell lines was evaluated; type: functional

SMILES | IC50 (L1210 [1]) [µM] | IC50 (CHO-MG (Chinese hamster)) [µM] | IC50 (CHO (Chinese hamster)) [µM] | IC50 (L1210 [2]) [µM] | Ratio [3] | Ratio [4]
Cl.NC1CCC(NCCCCNCc2c3ccccc3cc3ccccc23)CC1 (stereo unspecified) | 0.7 | 17.4 | 2.5 | 1 | 7 | 1.4
Cl.NCCCCNCCCCNCc1c2ccccc2cc2ccccc12 |  | 66.7 | 0.45 |  |  | 2
Cl.NCCCCNCCCCNCc1ccc2ccc3cccc4ccc1c2c34 | 0.36 | 15.5 | 0.46 |  |  | 1.1
Cl.NCC(O)CNCCCCNCc1c2ccccc2cc2ccccc12 (stereo unspecified) | 2.3 | 9.5 | 9.1 | 1.5 | 1 | 0.7
Cl.NCCCCNCCCCNCc1cccc2ccccc12 |  | > 100 | 0.6 |  |  | 1.1
Cl.Cl.NCCCCCCCCNCc1c2ccccc2cc2ccccc12 | 4.6 | 4.9 | 4.9 | 3 | 1 | 0.7
Cl.NCCCNCCCCNCc1c2ccccc2cc2ccccc12 |  | 9.5 | 0.4 |  | 24 | 2
CCCCNCc1c2ccccc2cc2ccccc12.Cl |  | 11.2 | 10.5 |  |  | 0.7
Cl.NCCCCNCCCCNCc1ccccc1 | 421 |  |  |  |  | 0.1
Cl.Cl.NCCCCNCc1c2ccccc2cc2ccccc12 |  | 7.6 | 7.7 |  |  | 0.7
Cl.Cl.NCCOCCOCCNCc1c2ccccc2cc2ccccc12 | 17 | 15.9 | 12.6 | 11.3 | 1.3 | 0.7
